Assay results: ChEMBL document CHEMBL1149569, “Aminopyrrolidineamide inhibitors of site-1 protease” (Bioorg Med Chem Lett, 2007)
Active and inactive are the calls of the source. No cut-off for these calls is given here.

Experiments:
[1] = target: T1, Membrane-bound transcription factor site-1 protease (Homo sapiens, UniProt Q14703); assay: Inhibition of human S1P expressed in CHOK1 cells; type: cell-based, CHO-K1
T1 sequence (Q14703 whole entry): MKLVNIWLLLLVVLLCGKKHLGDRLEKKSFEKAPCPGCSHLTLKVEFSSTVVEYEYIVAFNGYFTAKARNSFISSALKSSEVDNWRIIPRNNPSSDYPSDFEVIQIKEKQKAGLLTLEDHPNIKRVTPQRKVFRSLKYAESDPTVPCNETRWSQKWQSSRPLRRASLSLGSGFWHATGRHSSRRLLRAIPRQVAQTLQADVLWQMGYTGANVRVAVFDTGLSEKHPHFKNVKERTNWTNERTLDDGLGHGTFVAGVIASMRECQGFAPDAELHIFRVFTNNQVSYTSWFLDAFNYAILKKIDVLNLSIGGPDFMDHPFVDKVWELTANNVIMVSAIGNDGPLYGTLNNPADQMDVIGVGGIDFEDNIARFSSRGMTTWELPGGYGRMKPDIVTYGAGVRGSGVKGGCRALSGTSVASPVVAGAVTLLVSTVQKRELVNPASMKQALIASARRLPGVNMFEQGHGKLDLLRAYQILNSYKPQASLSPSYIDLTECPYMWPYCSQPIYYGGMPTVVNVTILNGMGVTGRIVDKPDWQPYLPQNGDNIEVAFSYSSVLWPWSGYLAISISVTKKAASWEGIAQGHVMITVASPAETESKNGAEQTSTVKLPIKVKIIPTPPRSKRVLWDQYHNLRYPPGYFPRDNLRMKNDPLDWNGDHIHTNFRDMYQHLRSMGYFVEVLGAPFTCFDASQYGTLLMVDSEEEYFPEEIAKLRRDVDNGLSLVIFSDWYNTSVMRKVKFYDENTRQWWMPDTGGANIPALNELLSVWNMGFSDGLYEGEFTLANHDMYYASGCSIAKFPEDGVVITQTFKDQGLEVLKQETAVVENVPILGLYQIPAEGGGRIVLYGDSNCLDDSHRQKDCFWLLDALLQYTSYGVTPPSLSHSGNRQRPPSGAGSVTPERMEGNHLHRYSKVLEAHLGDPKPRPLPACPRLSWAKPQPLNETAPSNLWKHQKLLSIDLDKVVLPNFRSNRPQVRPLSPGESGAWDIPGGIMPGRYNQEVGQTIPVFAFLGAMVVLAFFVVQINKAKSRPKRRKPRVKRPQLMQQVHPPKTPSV

Liver [2] = assay: Inhibition of fatty acid synthesis in rat liver at 10 uM; type: functional
HepG2 [3] = assay: Inhibition of nuclear translocation of SREBP in HepG2 cells at 10 uM; type: functional, cell-based; details: Homo sapiens
Outline: (§1)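 Hep-G2 human liver cells in culture were treated at 10 µM. SREBP proteolytic processing and nuclear translocation were then assessed.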

HepG2 [4] = assay: Inhibition of cholesterol synthesis in HepG2 cells; type: functional, cell-based; details: Homo sapiens
HepG2 [5] = assay: Inhibition of LDL receptor gene expression in HepG2 cells; type: functional, cell-based; details: Homo sapiens
Hepatocyte = assay: Reduction of fatty acid synthase expression in mouse hepatocytes; type: functional, cell-based
Mus musculus [6] = assay: Antilipogenic activity in CD1 mouse assessed as reduction of HMG-CoA synthase gene expression at 30 mg/kg, ip every 6 hrs for 24 hrs; type: functional; design: scale not given: the % may be the effect or the level left; details: route intraperitoneal
Outline: (§2)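 Male CD1 mice, n = 5 per group, given 10 or 30 mg/kg/dose intraperitoneally every 6 h for 24 h (acute 24 h efficacy). Hepatic HMG-CoA synthase, fatty acid synthase and LDL receptor gene expression were measured in liver tissue samples. Cholesterol and fatty acid synthetic pathway activity was measured in the animals.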

[7] = target: Low-density lipoprotein receptor (Homo sapiens) (UniProt P01130); assay: Inhibition of LDL receptor-mediated LDL internalization in HepG2 cells; type: cell-based
Low-density lipoprotein receptor (Homo sapiens), sequence (P01130 whole entry): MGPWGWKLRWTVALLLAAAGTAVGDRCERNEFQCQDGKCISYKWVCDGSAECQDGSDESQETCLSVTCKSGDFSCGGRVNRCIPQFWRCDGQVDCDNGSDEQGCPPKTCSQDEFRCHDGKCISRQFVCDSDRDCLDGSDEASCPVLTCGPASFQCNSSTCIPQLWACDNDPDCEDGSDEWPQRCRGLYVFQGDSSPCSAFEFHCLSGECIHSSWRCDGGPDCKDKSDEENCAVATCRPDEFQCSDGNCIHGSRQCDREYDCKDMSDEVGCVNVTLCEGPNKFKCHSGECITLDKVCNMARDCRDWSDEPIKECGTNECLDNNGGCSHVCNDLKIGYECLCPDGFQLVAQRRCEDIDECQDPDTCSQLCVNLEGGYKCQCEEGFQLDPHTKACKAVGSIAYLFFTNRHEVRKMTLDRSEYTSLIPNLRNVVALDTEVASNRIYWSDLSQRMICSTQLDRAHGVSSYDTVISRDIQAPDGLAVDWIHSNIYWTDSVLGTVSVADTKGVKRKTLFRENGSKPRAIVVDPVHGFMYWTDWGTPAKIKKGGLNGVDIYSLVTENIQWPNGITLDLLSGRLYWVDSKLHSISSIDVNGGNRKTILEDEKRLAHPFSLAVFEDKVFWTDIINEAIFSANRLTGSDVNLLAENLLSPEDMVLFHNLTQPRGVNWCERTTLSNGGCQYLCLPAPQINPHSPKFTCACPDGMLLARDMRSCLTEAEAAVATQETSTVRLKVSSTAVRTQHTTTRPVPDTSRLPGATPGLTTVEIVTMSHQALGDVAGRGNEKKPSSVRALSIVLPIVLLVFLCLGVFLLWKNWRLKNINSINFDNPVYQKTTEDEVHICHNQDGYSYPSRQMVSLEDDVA

Coagulation factor X = Coagulation factor X (Homo sapiens, UniProt P00742); assay: Inhibition of factor 10a
Coagulation factor X, sequence (P00742 41-179 limits assumed): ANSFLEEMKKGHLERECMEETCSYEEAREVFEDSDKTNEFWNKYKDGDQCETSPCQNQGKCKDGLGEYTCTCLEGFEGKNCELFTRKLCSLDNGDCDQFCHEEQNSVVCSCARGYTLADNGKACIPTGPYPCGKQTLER
Coagulation factor X, sequence (P00742 235-488 limits assumed): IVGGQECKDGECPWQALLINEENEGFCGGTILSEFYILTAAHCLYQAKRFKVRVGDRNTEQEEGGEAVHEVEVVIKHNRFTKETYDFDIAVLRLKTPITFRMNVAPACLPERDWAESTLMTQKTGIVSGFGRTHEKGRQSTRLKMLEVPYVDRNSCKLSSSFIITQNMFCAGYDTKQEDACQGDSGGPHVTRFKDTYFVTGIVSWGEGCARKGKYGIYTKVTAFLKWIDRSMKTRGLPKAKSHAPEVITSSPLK

Mus musculus [8] = assay: Antilipogenic activity in CD1 mouse assessed as inhibition of cholesterol synthetic pathway at 10 mg/kg, ip every 6 hrs for 24 hrs; type: functional; design: scale not given: the % may be the effect or the level left; details: route intraperitoneal; outline: as §2
HepG2 [9] = assay: Inhibition of fatty acid synthesis in HepG2 cells at 10 uM; type: functional; details: Homo sapiens
Hep-G2 (Homo sapiens) = assay: Reduction of HMG-CoA synthase expression in human Hep-G2 cells
[10] = target: Urokinase-type plasminogen activator (Homo sapiens, UniProt P00749); assay: Inhibition of urokinase
Mus musculus [11] = assay: Antilipogenic activity in CD1 mouse assessed as reduction of HMG-CoA synthase gene expression at 10 mg/kg, ip every 6 hrs for 24 hrs; type: functional; design: scale not given: the % may be the effect or the level left; details: route intraperitoneal; outline: as §2
Liver [12] = assay: Reduction of fatty acid synthase expression in mouse liver; type: functional, tissue-based
Mus musculus [13] = assay: Antilipogenic activity in CD1 mouse assessed as reduction of fatty acid synthase gene expression at 10 mg/kg, ip every 6 hrs for 24 hrs; type: functional; design: scale not given: the % may be the effect or the level left; details: route intraperitoneal; outline: as §2
Mus musculus [14] = assay: Antilipogenic activity in CD1 mouse assessed as inhibition of fatty acid synthetic pathway at 30 mg/kg, ip every 6 hrs for 24 hrs; type: functional; design: scale not given: the % may be the effect or the level left; details: route intraperitoneal; outline: as §2
[15] = Plasma clearance in rat; type: ADME, organism-based
Liver [16] = assay: Reduction of HMG-CoA synthase expression in mouse liver; type: functional, tissue-based
[17] = Oral bioavailability in rat; type: ADME, organism-based; details: in vivo
Mus musculus [18] = assay: Antilipogenic activity in CD1 mouse assessed as reduction of fatty acid synthase gene expression at 30 mg/kg, ip every 6 hrs for 24 hrs; type: functional; design: scale not given: the % may be the effect or the level left; details: route intraperitoneal; outline: as §2
Mus musculus [19] = assay: Antilipogenic activity in CD1 mouse assessed as reduction of LDL receptor gene expression at 30 mg/kg, ip every 6 hrs for 24 hrs; type: functional; design: scale not given: the % may be the effect or the level left; details: route intraperitoneal; outline: as §2
Mus musculus [20] = assay: Antilipogenic activity in CD1 mouse assessed as inhibition of fatty acid synthetic pathway at 10 mg/kg, ip every 6 hrs for 24 hrs; type: functional; design: scale not given: the % may be the effect or the level left; details: route intraperitoneal; outline: as §2
HepG2 [21] = assay: Inhibition of proteolytic processing of SREBP in HepG2 cells at 10 uM; type: functional, cell-based; details: Homo sapiens; outline: as §1
Liver [22] = assay: Inhibition of cholesterol synthesis in rat liver; type: functional, tissue-based
Mus musculus [23] = assay: Antilipogenic activity in CD1 mouse assessed as inhibition of cholesterol synthetic pathway at 30 mg/kg, ip every 6 hrs for 24 hrs; type: functional; design: scale not given: the % may be the effect or the level left; details: route intraperitoneal; outline: as §2

COc1ccccc1CCN(C(=O)c1ccc(CN2CC3CCCC2C3)cc1)C1CCNC1 (centres undefined)
IC50 [1]: 29 nM

CCN(CC)Cc1ccc(C(=O)N(CCc2ccc(Cl)cc2)C2CCNC2)cc1 (centres undefined)
IC50 [1]: 3700 nM

COc1ccccc1CCN(C(=O)c1ccc(CN2CCCC(c3ccccc3C)C2)cc1)C1CCNC1 (centres undefined)
IC50 [1]: 37 nM

COc1ccccc1CCN(C(=O)c1ccc(CN2CC3CCC2C3)cc1)C1CCNC1 (centres undefined)
IC50 [1]: 95 nM

CCN(CC)Cc1ccc(C(=O)N(CCc2ccccc2Cl)C2CCNC2)cc1 (centres undefined)
IC50 [1]: 840 nM

COc1ccccc1CCN(C(=O)c1ccc(OCc2ccccc2)cc1)C1CCNC1 (centres undefined)
IC50 [1]: 310 nM

CC(C)Oc1ccc(C(=O)N(Cc2ccccc2Cl)C2CCNC2)cc1 (centres undefined)
IC50 [1]: > 5000 nM

CC(C)Oc1ccc(C(=O)N(CCc2ccccc2Cl)C2CCNC2)cc1 (centres undefined)
IC50 [1]: 1400 nM

CCN(CC)Cc1ccc(C(=O)N(CCc2ccccc2OC)C2CCNC2)cc1 (centres undefined)
IC50 [1]: 540 nM

CC(C)Oc1ccc(C(=O)N(CCc2ccccc2F)C2CCNC2)cc1 (centres undefined)
IC50 [1]: 9000 nM

O=C(c1ccc(CN2CCCCC2)cc1)N(CCc1ccccc1Cl)C1CCOC1 (centres undefined)
IC50 [1]: > 30000 nM

CCOc1ccccc1CCN(C(=O)c1ccc(CN(CC)CC)cc1)C1CCNC1 (centres undefined)
IC50 [1]: 16000 nM

COc1ccccc1CCN(C(=O)c1ccc(CN2CCCCC2)cc1)C1CCNC1 (centres undefined)
IC50 [1]: 250 nM

COC[C@@H]1CCCN1Cc1ccc(C(=O)N(CCc2ccccc2OC)C2CCNC2)cc1 (some centres undefined)
IC50 [1]: 140 nM

CCN(CC)Cc1ccc(C(=O)N(CCc2ccccc2C)C2CCNC2)cc1 (centres undefined)
IC50 [1]: 1600 nM

CC(C)Oc1ccc(C(=O)N(CCc2cccc(Cl)c2)C2CCNC2)cc1 (centres undefined)
IC50 [1]: 9600 nM

CC(C)Oc1ccc(C(=O)N(CCc2ccccc2Cl)C2CCN(C)C2)cc1 (centres undefined)
IC50 [1]: > 30000 nM

COc1ccccc1CCN(C(=O)c1ccc(CN2CCCC(C(N)=O)C2)cc1)C1CCNC1 (centres undefined)
IC50 [1]: 160 nM

CCN(CC)Cc1ccc(C(=O)N(CCc2c(Cl)cccc2Cl)C2CCNC2)cc1 (centres undefined)
IC50 [1]: 430 nM

Cc1ccccc1C1CCCN(Cc2ccc(C(=O)N(CCc3ccccc3Cl)C3CCNC3)cc2)C1 (centres undefined)
IC50 [1]: 8 nM

O=C(c1ccc(OCc2ccccc2)cc1)N(CCc1ccccc1Cl)C1CCNC1 (centres undefined)
IC50 [1]: 590 nM

CC(C)Oc1ccc(C(=O)N(CCc2ccccc2Cl)C2CCSC2)cc1 (centres undefined)
IC50 [1]: > 30000 nM

CCN(CC)Cc1ccc(C(=O)N(CCc2ccccc2OC)[C@@H]2CCNC2)cc1
inhibition at 10 µM (Liver [2]): 43% | Activity (HepG2 [3]): Active | EC50 (HepG2 [4]): 600 nM | Activity (HepG2 [5]): Active | EC50 (Hepatocyte): 2000 nM | Activity (Mus musculus [6]): >80% | Activity [7]: Active | IC50 (Coagulation factor X): 100 µM | Activity (Mus musculus [8]): 50% | inhibition at 10 µM (HepG2 [9]): 43% | IC50 [1]: 170 nM | EC50 (Hep-G2 (Homo sapiens)): 300 nM | IC50 [10]: 50 µM | Activity (Mus musculus [11]): >80% | EC50 (Liver [12]): 2000 nM | Activity (Mus musculus [13]): 50% | Activity (Mus musculus [14]): 80% | clearance [15]: 75 mL/min/kg | EC50 (Liver [16]): 300 nM | bioavailability [17]: 5% | Activity (Mus musculus [18]): 75% | Activity (Mus musculus [19]): 35% | Activity (Mus musculus [20]): 50% | Activity (HepG2 [21]): Active | EC50 (Liver [22]): 600 nM | Activity (Mus musculus [23]): 80%

CC(C)Oc1ccc(C(=O)N(CCc2ccccc2Cl)C2CNC2)cc1
IC50 [1]: > 30000 nM

CC(C)Oc1ccc(C(=O)N(CCc2ccccc2Cl)C2CCCNC2)cc1 (centres undefined)
IC50 [1]: > 30000 nM

COc1ccccc1CCN(C(=O)c1ccc(CN[C@H]2CCCC[C@@H]2O)cc1)C1CCNC1 (some centres undefined)
IC50 [1]: 100 nM

CC(C)Oc1ccc(C(=O)N(CCc2ccccc2Cl)C2CCN(C=O)C2)cc1 (centres undefined)
IC50 [1]: > 30000 nM

CCN(CC)Cc1ccc(C(=O)N(CCc2ccccc2OC)[C@H]2CCNC2)cc1
IC50 [1]: 970 nM

O=C(c1ccc(OCc2ccccc2)cc1)N(CCc1cccc(Cl)c1)C1CCNC1 (centres undefined)
IC50 [1]: 510 nM
